These compounds were tested on E. coli BW25113 ΔtolC growth inhibition, OD615 (assay: E. coli ΔtolC antibacterial growth inhibition – strain BW25113 ΔtolC::kan, dose response (AID 617)).
How it was run: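 System – E. coli BW25113 ΔtolC::kan bacteria · Input – inoculum from 1:1000-diluted 1.5 h subculture · Buffer or medium – LB plus kanamycin · Compound – serial dilution series of compound · Timing – bacterial growth with compound for 20 h, 37 °C · Measured by – OD615 · Read-out basis – growth-inhibition IC50 from four-parameter logistic curve, bounds set to 0% and 100% · Benchmarks – chloramphenicol 30 µM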

| Compound | IC50 |
| --- | --- |
| O=C(CSc1ncc(-c2ccc(F)cc2)n1Cc1ccco1)Nc1ccc2c(c1)OCO2 | 7.29 µM |
| O=C(CC1CCCCC1)c1c(O)c2ccccc2oc1=O | 1.72 µM |
| O=C(NCc1ccco1)C(c1cccs1)N(C(=O)C1COc2ccccc2O1)c1cccc(O)c1 (stereo not given) | 11.8 µM |
| O=C(CC(=O)c1cc(Cl)ccc1O)c1ccccc1 | 8.34 µM |
| COc1ccc(CN(Cc2cc3cc4c(cc3[nH]c2=O)OCO4)C(=O)NC2CCCCC2)cc1 | 20.2 µM |
| COC(=O)c1[nH]c2ccc(C)cc2c1NS(=O)(=O)c1ccc(F)c(C)c1 | 1.75 µM |
| CC1(C)C(=O)OC(c2cc(Br)ccc2O)C(C)(C)C1=O (stereo not given) | 15.4 µM |
| CCOC(=O)c1c(NC(=O)CSc2nnc(C)c(=O)[nH]2)sc2c1CCC2 | 10.6 µM |
| CCOC(=O)c1[nH]c2ccc(F)cc2c1NC(=O)CN1CCN(C/C=C/c2ccccc2)CC1 | 14.8 µM |
| N#Cc1ccc(CSc2nnc(-c3cccs3)n2-c2ccccc2)cc1 | 15.6 µM |
| N#CC(C#N)=c1ccc2c(c1)N1C3=C(CCCC3)CC3CCCCC31N=2 (stereo not given) | 75.6 µM |
| CCOC(=O)c1ccc(-n2[nH]c(-c3ccccc3)cc2=O)cc1 | 8.26 µM |
| CCOC(=O)N1CCC(c2cc(=O)n3[nH]c(C)c(-c4ccc(F)cc4)c3n2)CC1 | 1.68 µM |
| CCc1c(O)nc(SCc2ccccc2)n(C(C)CC)c1=O (stereo not given) | 4.28 µM |
| COc1ccccc1N1CCN(C(=O)COc2ccc(C)cc2Br)CC1 | 25.9 µM |
| COC(=O)C1=C(CSc2nc3ccccc3o2)NC(=O)NC1c1cc(C)ccc1C (stereo not given) | 13 µM |
| Cc1ccccc1-c1nc(CS(=O)(=O)CC(=O)N2CCc3ccccc3C2)c(C)o1 | 31.7 µM |
| CN(c1ccccc1)c1nc(N2CCCC2)nc(-n2ccnc2)n1 | 4.03 µM |
| CC(C)Sc1nc(NCc2ccco2)c2c3c(sc2n1)COC(C)(C)C3 | 20.6 µM |
| O=C(CCCOc1ccc(Cl)cc1Cl)N1CCN(c2ccccn2)CC1 | 6.04 µM |
| Cc1ccccc1CSc1nc2n(n1)C(c1cccs1)C1=C(CCCC1=O)N2 (stereo not given) | 8.42 µM |
| Fc1ccc(CNc2nc(-c3ccco3)cc(C(F)(F)F)n2)cc1 | 13.9 µM |
| Cc1noc(C)c1COC(=O)c1cc(C)n(-c2ccccc2)c1C | 11.5 µM |
| COc1cc2c(C#N)c(N3CCc4ccccc4C3)nc(N)c2c(N)n1 | 23.5 µM |
| Cc1ccc2c3c1C1(C(=O)N3C(C)(C)CC2C)C(C#N)=C(N)Oc2cc(O)ccc21 (stereo not given) | 2.96 µM |
| N=c1n(Cc2ccccc2)c2ccccc2n1CC(O)COc1ccccc1 (stereo not given) | 21.2 µM |
| Fc1cccc2sc(Nc3nnc(-c4ccco4)o3)nc12 | 2.84 µM |

| Compound | IC50 |
| --- | --- |
| Cn1nc(-c2ccc(N3CCOCC3)c(NC(=O)COc3ccccc3)c2)c2ccccc2c1=O | 8.7 µM |
| Cc1c(-c2nc(N)nc(Nc3ccccc3)n2)oc2ccccc12 | 12.3 µM |
| CCCc1[nH]nc2c1C(c1ccc(OC)c(CSC3=NCCS3)c1)C(C#N)=C(N)O2 (stereo not given) | 69.6 µM |
| COc1cc(-c2nc(-c3cccc(C)c3)no2)cc(OC)c1OC | 12.2 µM |
| Cc1nn(-c2ccccc2)c2sc(C(=O)N(CC(=O)NC(C)(C)C)Cc3ccco3)cc12 | 24.2 µM |
| NC1C2CN(c3nc4c(cc3F)c(=O)c(C(=O)O)cn4-c3ccc(F)cc3F)CC12 (stereo not given) | < 0.2 µM |
| CCOC(=O)c1ccccc1NC(=O)C(C)Oc1ccccc1 (stereo not given) | 30.3 µM |
| Cc1sc2nc(CN(Cc3cccs3)C(=O)NC3CCCCC3)[nH]c(=O)c2c1C | 6.91 µM |
| Cc1ccc(S(=O)(=O)N(Cc2ccc(F)cc2)Cc2ccco2)cc1 | 7.01 µM |
| Cc1ccc(Nc2nc(N)nc(CN3CCN(c4ccccc4)CC3)n2)cc1Cl | 5.97 µM |
| Cc1ccc(C(C(=O)NC2CCCC2)N(Cc2cccs2)C(=O)CNC(=O)c2cccs2)o1 (stereo not given) | 22.3 µM |
| Cc1cc(=O)[nH]c(SCC(=O)Nc2nc(-c3ccccc3)cs2)n1 | 4.48 µM |
| CCc1ccc2oc(=O)cc(CN(C)Cc3ccccc3)c2c1 | 12.9 µM |
| CCN(CC)c1ccc(-c2nn3c(-c4n[nH]c5c4CCC5)nnc3s2)cc1 | 20.8 µM |
| Cc1noc(C)c1C(=O)Nc1sc(C)c(-c2ccccc2)c1C#N | 9.36 µM |
| c1ccc(-c2noc(-c3cccc4ccccc34)n2)cc1 | 101 µM |
| Cc1cccc(N2C(N)=C(C#N)C(C#N)(C#N)C2c2ccccc2)c1 (stereo not given) | 13.3 µM |
| O=C(Nc1nnc(-c2ccccc2Cl)o1)c1cccnc1 | 16.7 µM |
| O=C(Nc1nnc(-c2cccs2)o1)c1cccc(Oc2ccccc2)c1 | 0.17 µM |
| Cc1ccccc1Cn1nc(C)c(NC(=O)c2noc3c2CC(C(C)(C)C)CC3)c1C (stereo not given) | 9.29 µM |
| CCOC(=O)c1cn(CC)c2cc(N3CCOCC3)c(F)cc2c1=O | 0.78 µM |
| O=C(NC1CCCCC1)c1sc(=S)n2c1[nH]c(=O)c1ccccc12 | 0.83 µM |
| Cc1cccc(N2CCN(C(=O)C34CC5CC(CC(C5)C3)C4)CC2)c1C | 19.6 µM |
| COc1ccccc1-c1cc(C(=O)NCc2ccc(F)cc2)no1 | 9.85 µM |
| CCc1nnc(NC(=O)c2cccc(C(=O)Nc3nnc(CC)s3)n2)s1 | 2.16 µM |
| COCc1cc(C)nc2sc3c(=O)oc(C)nc3c12 | 96.2 µM |
| CCOc1ccc(C(=O)N2CCN(c3cccc(C)c3C)CC2)cc1 | 11 µM |

| Compound | IC50 |
| --- | --- |
| COc1ccc(-c2nc3oc4cc(OC)ccc4c(=O)c3c(=O)n2Cc2ccco2)cc1 | 2.33 µM |
| O=c1n(Cc2ccccc2)c2cc(Cl)cnc2n1Cc1ccccc1 | 10.2 µM |
| CCC(=Nc1ccc(OC)cc1OC)c1c(O)n(C2CCCCC2)c(=O)[nH]c1=O | 4.85 µM |
| C=CCc1c(C)nc(SCc2nc3ccccc3c(=O)[nH]2)[nH]c1=O | 6.54 µM |
| Cc1ccc(N(CC(=O)Nc2cccc(C)c2)S(=O)(=O)c2cccc3nonc23)cc1 | 37 µM |
| CN(Cc1ccccc1)C(=O)CSc1nc2ccccc2c(=O)n1Cc1ccco1 | 10.7 µM |
| CCC(Sc1nnnn1-c1ccccc1)C(=O)Nc1nc2ccccc2s1 (stereo not given) | 5.44 µM |
| COc1ccc(NS(=O)(=O)c2cc(C)ccc2NC(=O)c2cc(C)oc2C)cc1 | 58.6 µM |
| CCOC(=O)c1c(-c2ccccc2)oc2ccc(OC(=O)N(C)C)cc12 | 9.1 µM |
| c1coc(CN(Cc2cccs2)Cc2nnnn2C2CCCCC2)c1 | 19.6 µM |
| COc1cc2c3c(c1)C1(C(=O)N3C(C)(C)C=C2C)C(C#N)=C(N)Oc2cc(O)ccc21 (stereo not given) | 6.64 µM |
| COc1ccc(NC(=O)c2ccc(Cl)c(S(=O)(=O)N3CCc4ccccc4C3)c2)cn1 | 8.1 µM |
| CCN1/C(=C(\O)c2ccccc2)C(=O)c2ccccc2S1(=O)=O | 4.56 µM |
| COC(=O)c1cc(CSc2nc3ccc(C)cc3[nH]2)oc1C | 13.8 µM |
| Cc1ccc(-n2c(C)cc(C3N=C(N)Nc4nc5ccccc5n43)c2C)c(C)c1 (stereo not given) | 6.62 µM |
| CCCCCCN=C(CC)c1c(O)n(CCCC)c(=O)[nH]c1=O | 11.8 µM |
| Cc1cc(C)c(C#N)c(N2CCN(CCOc3ccc(Cl)cc3)CC2)n1 | 10.4 µM |
| Cc1cc(Cl)ccc1OCC(=O)Nc1ccccc1N1CCOCC1 | 8.64 µM |
| CC1=CC(C)(C)N2C(=O)C3(SCC(=O)N3c3ccc(O)cc3)c3cc(C)cc1c32 (stereo not given) | 11.8 µM |
| Clc1cccc(-c2nc3nc4ccccc4nc3n2Cc2ccco2)c1 | 15 µM |
| CCOC(=O)c1cnc(-n2nc(C)cc2C)nc1NC(C)c1ccccc1 (stereo not given) | 2.76 µM |
| COc1ccc(-c2noc(CCCc3ccccc3)n2)cc1OC | 23.1 µM |
| CCCc1nc2ccccc2c(=O)n1NC(=O)c1c(O)c2ccccc2[nH]c1=O | 5.73 µM |
| CCCCN1C(=O)C2ON(c3ccccc3C)C(c3ccco3)C2C1=O (stereo not given) | 14.4 µM |
| CCOc1ccccc1N1CCN(Cc2ccc(Br)s2)CC1 | 26.6 µM |
| COc1ccc(-c2[nH]ncc2Oc2ccccc2OC)c(O)c1 | 10.5 µM |
